Test results as given in ChEMBL document CHEMBL1154352, “Toll-like receptor 7 selective synthetic oligoribonucleotide agonists: synthesis and structure-activity relationship studies” (J Med Chem, 2009).
Activity calls are given as the source filed them. The rule behind the calls is not given here.

Tests used:
[1] = target: T1, Toll-like receptor 9 (Mus musculus) (UniProt Q9EQU3); assay: Activation of mouse TLR9 expressed in HEK293 assessed as induction of NF-kappaB activity reporter gene assay; type: cell-based
T1 sequence (whole entry): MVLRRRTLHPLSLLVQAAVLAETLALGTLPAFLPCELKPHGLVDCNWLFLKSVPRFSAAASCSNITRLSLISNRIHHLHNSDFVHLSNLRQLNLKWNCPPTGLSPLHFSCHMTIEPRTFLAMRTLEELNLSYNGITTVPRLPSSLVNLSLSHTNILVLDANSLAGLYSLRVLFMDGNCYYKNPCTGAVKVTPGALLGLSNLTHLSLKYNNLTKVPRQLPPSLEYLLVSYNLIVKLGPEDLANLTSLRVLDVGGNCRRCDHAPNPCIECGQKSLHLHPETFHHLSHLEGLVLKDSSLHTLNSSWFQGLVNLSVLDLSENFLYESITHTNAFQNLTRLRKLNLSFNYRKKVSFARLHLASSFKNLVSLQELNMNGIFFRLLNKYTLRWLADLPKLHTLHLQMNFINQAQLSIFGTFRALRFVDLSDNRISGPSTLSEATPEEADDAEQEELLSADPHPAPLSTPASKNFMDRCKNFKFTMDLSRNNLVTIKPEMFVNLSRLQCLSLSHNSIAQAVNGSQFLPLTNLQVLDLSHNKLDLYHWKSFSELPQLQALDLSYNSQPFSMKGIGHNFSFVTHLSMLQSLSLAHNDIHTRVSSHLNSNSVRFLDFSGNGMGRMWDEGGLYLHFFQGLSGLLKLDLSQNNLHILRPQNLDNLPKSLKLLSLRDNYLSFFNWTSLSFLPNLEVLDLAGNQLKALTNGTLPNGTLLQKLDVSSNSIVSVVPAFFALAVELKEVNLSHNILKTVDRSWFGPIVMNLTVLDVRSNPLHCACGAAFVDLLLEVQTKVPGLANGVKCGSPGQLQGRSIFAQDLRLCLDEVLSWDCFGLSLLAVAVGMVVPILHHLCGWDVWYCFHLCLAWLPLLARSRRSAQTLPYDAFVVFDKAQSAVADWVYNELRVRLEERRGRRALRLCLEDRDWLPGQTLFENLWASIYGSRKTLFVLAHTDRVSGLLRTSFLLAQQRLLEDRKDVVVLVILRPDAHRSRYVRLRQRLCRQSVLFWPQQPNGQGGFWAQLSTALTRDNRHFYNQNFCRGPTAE

PBMC [2] = assay: Immunomodulatory activity in human PBMC assessed as induction of TNFalpha at 100 ug/ml after 24 hrs; type: functional, cell-based
How it was run: (§1)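 Human PBMCs plated at 5 × 10^6 cells/mL; compounds dissolved in PBS added at various concentrations, 37 °C for 24 h. Supernatant cytokines/chemokines quantified with human Luminex multiplex kit.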

PBMC [3] = assay: Immunomodulatory activity in human PBMC assessed as induction of IL12 at 100 ug/ml after 24 hrs; type: functional, cell-based; how it was run: as §1
Splenocyte [4] = assay: Immunomodulatory activity in C57BL/6 mouse splenocytes bearing TLR7 receptor assessed as IL12 release at 100 ug/ml after 24 hrs by ELISA; type: functional, cell-based
How it was run: (§2)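 C57BL/6 splenocytes in RPMI 1640 with 10% FBS, penicillin/streptomycin, 2 mM L-glutamine, plated at 5 × 10^6 cells/mL; compounds in PBS added, 37 °C for 24 h. Supernatant IL-12 and IL-6 by ELISA; representative of three independent experiments.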

[5] = target: T2, Toll-like receptor 7 (Homo sapiens) (UniProt Q9NYK1); assay: Activation of human TLR7 expressed in HEK293XL assessed as fold induction of NF-kappaB activity at 50 ug/ml after 18 hrs by reporter gene assay relative to control
T2 sequence (whole entry): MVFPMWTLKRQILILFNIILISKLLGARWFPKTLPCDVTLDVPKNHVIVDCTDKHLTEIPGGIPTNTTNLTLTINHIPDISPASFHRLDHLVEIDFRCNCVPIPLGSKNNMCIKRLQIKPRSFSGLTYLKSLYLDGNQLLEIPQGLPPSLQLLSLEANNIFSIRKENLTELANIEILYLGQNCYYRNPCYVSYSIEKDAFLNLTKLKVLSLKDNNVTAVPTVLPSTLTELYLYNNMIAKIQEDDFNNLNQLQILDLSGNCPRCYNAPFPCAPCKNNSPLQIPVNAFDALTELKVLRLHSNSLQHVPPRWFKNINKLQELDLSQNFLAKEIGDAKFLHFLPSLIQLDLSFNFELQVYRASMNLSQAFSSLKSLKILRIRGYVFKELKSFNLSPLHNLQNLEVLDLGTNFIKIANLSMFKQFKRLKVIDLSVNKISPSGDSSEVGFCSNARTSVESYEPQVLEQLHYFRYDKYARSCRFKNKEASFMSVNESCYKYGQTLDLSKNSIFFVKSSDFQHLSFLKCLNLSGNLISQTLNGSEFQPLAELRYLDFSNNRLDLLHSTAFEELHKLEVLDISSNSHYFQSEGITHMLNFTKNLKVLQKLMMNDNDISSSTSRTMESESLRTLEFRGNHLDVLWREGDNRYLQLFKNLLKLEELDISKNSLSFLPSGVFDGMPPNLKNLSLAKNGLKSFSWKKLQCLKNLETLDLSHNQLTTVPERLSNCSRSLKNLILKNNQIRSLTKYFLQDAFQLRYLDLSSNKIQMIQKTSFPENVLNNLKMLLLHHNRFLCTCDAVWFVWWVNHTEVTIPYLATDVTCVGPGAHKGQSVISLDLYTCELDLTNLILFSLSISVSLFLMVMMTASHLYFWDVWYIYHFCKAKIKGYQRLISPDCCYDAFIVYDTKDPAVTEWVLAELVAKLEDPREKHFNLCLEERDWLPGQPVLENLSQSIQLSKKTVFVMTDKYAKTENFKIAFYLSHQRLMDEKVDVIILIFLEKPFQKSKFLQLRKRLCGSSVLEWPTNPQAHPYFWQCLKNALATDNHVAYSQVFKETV
How it was run: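 HEK293 cells stably expressing human TLR7 or TLR8, transiently transfected with SEAP reporter plasmid; medium replaced, SIMRA compounds added, 18 h incubation. Supernatant SEAP measured by QuantiBlue; expressed as fold increase in NF-κB activity over PBS control. Tabulated data at 50 μg/mL, representative of three independent experiments.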

Homo sapiens = species on record: Homo sapiens; assay: Ratio of human TLR7 activity to human TLR8 activity
How it was run: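 TLR7/TLR8 ratio computed from fold NF-κB (SEAP reporter) activation in HEK293 cells stably expressing human TLR7 versus TLR8, compounds at 50 μg/mL, 18 h exposure; representative of three independent experiments.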

PBMC [6] = assay: Immunomodulatory activity in human PBMC assessed as induction of IFN-alpha at 100 ug/ml after 24 hrs
Splenocyte [7] = assay: Immunomodulatory activity in C57BL/6 mouse splenocytes bearing TLR7 receptor assessed as IL6 release at 100 ug/ml after 24 hrs by ELISA; type: functional, cell-based; how it was run: as §2

Row | SMILES | Activity [1] | Activity (PBMC [2]) [pg/mL] | Activity (PBMC [3]) [pg/mL] | Activity (Splenocyte [4]) | fold change (FC) [5] | Ratio (Homo sapiens) | IFN-alpha (PBMC [6]) [pg/mL] | Activity (Splenocyte [7])
1 | Nc1ccn([C@@H]2O[C@H](COP(=O)(S)O[C@H]3[C@@H](O)[C@H](n4cnc5c(N)ncnc54)O[C@@H]3COP(=O)(S)O[C@H]3[C@@H](O)[C@H](n4cnc5c(N)ncnc54)O[C@@H]3CO)[C@@H](OP(=O)(S)OC[C@H]3O[C@@H](n4ccc(=O)[nH]c4=O)[C@H](O)[C@@H]3OP(=O)(S)OC[C@H]3O[C@@H](n4ccc5c(=O)[nH]c(N)nc54)[C@H](O)[C@@H]3OP(=O)(S)OC[C@H]3O[C@@H](n4cnc5c(N)ncnc54)[C@H](O)[C@@H]3OP(=O)(S)OC[C@H]3O[C@@H](n4ccc(N)nc4=O)[C@H](O)[C@@H]3OP(=O)(S)OC[C@H]3O[C@@H](n4ccc5c(=O)[nH]c(N)nc54)[C@H](O)[C@@H]3OP(=O)(S)OC[C@H]3O[C@@H](n4ccc(N)nc4=O)[C@H](O)[C@@H]3OP(=O)(S)OC[C@H]3O[C@@H](n4ccc(=O)[nH]c4=O)[C@H](O)[C@@H]3OP(=O)(S)OC[C@H]3O[C@@H](n4ccc5c(=O)[nH]c(N)nc54)[C@H](O)[C@@H]3OP(=O)(S)OCC(O)COP(=O)(S)O[C@H]3[C@@H](O)[C@H](n4ccc5c(=O)[nH]c(N)nc54)O[C@@H]3COP(=O)(S)O[C@H]3[C@@H](O)[C@H](n4ccc(=O)[nH]c4=O)O[C@@H]3COP(=O)(S)O[C@H]3[C@@H](O)[C@H](n4ccc(N)nc4=O)O[C@@H]3COP(=O)(S)O[C@H]3[C@@H](O)[C@H](n4ccc5c(=O)[nH]c(N)nc54)O[C@@H]3COP(=O)(S)O[C@H]3[C@@H](O)[C@H](n4ccc(N)nc4=O)O[C@@H]3COP(=O)(S)O[C@H]3[C@@H](O)[C@H](n4cnc5c(N)ncnc54)O[C@@H]3COP(=O)(S)O[C@H]3[C@@H](O)[C@H](n4ccc5c(=O)[nH]c(N)nc54)O[C@@H]3COP(=O)(S)O[C@H]3[C@@H](O)[C@H](n4ccc(=O)[nH]c4=O)O[C@@H]3COP(=O)(S)O[C@H]3[C@@H](O)[C@H](n4ccc(N)nc4=O)O[C@@H]3COP(=O)(S)O[C@H]3[C@@H](O)[C@H](n4cnc5c(N)ncnc54)O[C@@H]3COP(=O)(S)O[C@H]3[C@@H](O)[C@H](n4cnc5c(N)ncnc54)O[C@@H]3CO)[C@H]2O)c(=O)n1 (stereo partly specified) | inactive | 0 | 154 | Active | 18.4 | 46 | 0 | Active
2 | Nc1ccn([C@@H]2O[C@H](CO[C@H]3[C@@H](O)[C@H](n4cnc5c(N)ncnc54)O[C@@H]3COP(=O)(S)O[C@H]3[C@@H](O)[C@H](n4ccc5c(=O)[nH]c(N)nc54)O[C@@H]3COP(=O)(S)O[C@H]3[C@@H](O)[C@H](n4ccc(=O)[nH]c4=O)O[C@@H]3COP(=O)(S)O[C@H]3[C@@H](O)[C@H](n4cnc5c(N)ncnc54)O[C@@H]3COP(=O)(S)O[C@H]3[C@@H](O)[C@H](n4ccc5c(=O)[nH]c(N)nc54)O[C@@H]3COP(=O)(S)O[C@H]3[C@@H](O)[C@H](n4ccc(=O)[nH]c4=O)O[C@@H]3CO)[C@@H](OP(=O)(S)OC[C@H]3O[C@@H](n4ccc5c(=O)[nH]c(N)nc54)[C@H](O)[C@@H]3OP(=O)(S)OC[C@H]3O[C@@H](n4cnc5c(N)ncnc54)[C@H](O)[C@@H]3OP(=O)(S)OC[C@H]3O[C@@H](n4ccc(=O)[nH]c4=O)[C@H](O)[C@@H]3OP(=O)(S)OC[C@H]3O[C@@H](n4ccc(=O)[nH]c4=O)[C@H](O)[C@@H]3OP(=O)(S)OCC(O)COP(=O)(S)O[C@H]3[C@@H](O)[C@H](n4ccc(=O)[nH]c4=O)O[C@@H]3COP(=O)(S)O[C@H]3[C@@H](O)[C@H](n4ccc(=O)[nH]c4=O)O[C@@H]3COP(=O)(S)O[C@H]3[C@@H](O)[C@H](n4cnc5c(N)ncnc54)O[C@@H]3COP(=O)(S)O[C@H]3[C@@H](O)[C@H](n4ccc5c(=O)[nH]c(N)nc54)O[C@@H]3COP(=O)(S)O[C@H]3[C@@H](O)[C@H](n4ccc(N)nc4=O)O[C@@H]3CO[C@H]3[C@@H](O)[C@H](n4cnc5c(N)ncnc54)O[C@@H]3COP(=O)(S)O[C@H]3[C@@H](O)[C@H](n4ccc5c(=O)[nH]c(N)nc54)O[C@@H]3COP(=O)(S)O[C@H]3[C@@H](O)[C@H](n4ccc(=O)[nH]c4=O)O[C@@H]3COP(=O)(S)O[C@H]3[C@@H](O)[C@H](n4cnc5c(N)ncnc54)O[C@@H]3COP(=O)(S)O[C@H]3[C@@H](O)[C@H](n4ccc5c(=O)[nH]c(N)nc54)O[C@@H]3COP(=O)(S)O[C@H]3[C@@H](O)[C@H](n4ccc(=O)[nH]c4=O)O[C@@H]3CO)[C@H]2O)c(=O)n1 (stereo partly specified) | inactive | 0 | 102 | Active | 17.5 | 10.9 | 183 | Active
